The results in this text go back to ChEMBL document CHEMBL1141084, “Analogues of thiolactomycin as potential antimalarial agents” (J Med Chem, 2005).

pIC50: −log10 of the molar value.

One assay has as its system Leishmania donovani. The assay is described as follows: Inhibitory concentration against amastigotes of Leishmania donovani strain MHOM/ET/67/L82 upon incubation at 37 degrees C for 72 hours using alamar blue. (In general: Resazurin is reduced to fluorescent resorufin, in cell work by metabolically active cells.)
For another assay, the system named is Plasmodium falciparum. The assay can be described thus: In vitro inhibitory concentration against chloroquine-resistant, pyrimethamine-resistant Plasmodium falciparum K1. The assay is classed as functional, organism-based. To be noted: Plasmodium falciparum.
The target of assay [1] is T1, Beta-ketoacyl-ACP-synthase III (Plasmodium falciparum) (UniProt O77078).
T1 sequence (whole entry): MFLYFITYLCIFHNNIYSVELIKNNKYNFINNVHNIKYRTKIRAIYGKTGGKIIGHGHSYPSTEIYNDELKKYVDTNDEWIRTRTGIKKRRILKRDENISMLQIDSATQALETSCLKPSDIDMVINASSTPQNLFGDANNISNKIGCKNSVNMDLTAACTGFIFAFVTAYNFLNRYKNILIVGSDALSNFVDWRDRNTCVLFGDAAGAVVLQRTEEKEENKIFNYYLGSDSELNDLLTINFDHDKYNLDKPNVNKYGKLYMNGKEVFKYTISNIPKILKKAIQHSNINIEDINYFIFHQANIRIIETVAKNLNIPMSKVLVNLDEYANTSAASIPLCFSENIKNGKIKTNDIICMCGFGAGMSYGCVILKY
The assay can be described thus: Percent inhibition of recombinant Plasmodium falciparum beta-Ketoacyl-acyl carrier protein synthase III activity (MBP-pfKASIII) expressed in E. coli cells using [1-14C]acetyl-CoA as radioligand upon incubation at 37 degrees C for 15 minutes with compound dissolved in 2% DMSO at 10 uM; NA = no activity. Put shortly:
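MBP-fused pfKASIII from E. coli BL21(DE3) codon+RIL, amylose-purified, 500 ng per reaction. Buffer: 100 mM NaH2PO4 pH 6.6, with 25 µM E. coli ACP prereduced with 1 mM β-mercaptoethanol (37 °C, 30 min), 1 µg E. coli FabD, 65 µM malonyl-CoA and 45 µM [1-14C]acetyl-CoA. 2% DMSO final; 37 °C, 15 min. Read-out: filter disks, TCA-washed, scintillation-counted.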

In the next assay the test system is Trypanosoma cruzi. The assay can be described thus: Inhibitory concentration against Trypanosoma cruzi [Tulahuen strain C2C4] in rat skeletal myoblasts upon incubation at 37 degrees C for 4 days in 5% CO2. The assay is classed as functional, organism-based. Particulars: Trypanosoma cruzi, 96 h.
Assay [2] concerns Trypanosoma brucei rhodesiense. The assay is described as follows: Inhibitory concentration against Trypanosoma brucei rhodesiense STIB 900 upon incubation at 37 degrees C in 5% CO2 for 72 hours. In kind it is functional, organism-based. Particulars: Trypanosoma brucei, 72 h.

Regarding `CCCCCCCCCCC1(C)SC(=O)C(CCC)=C1OCc1ccccc1` (stereo not given), the pIC50 (usually the IC50 on a negative log10 scale, so that one unit is a factor of ten) in the assay with Leishmania donovani is less than 4.13; in the assay on Plasmodium falciparum, 5.40; in the assay on Trypanosoma cruzi, 4.89; in assay [2], less than 3.65. Moreover, in assay [1], the inhibition entry was “No activity”.
In the same order, the values of `C=CCC1(CCC)C(=O)SC(C)(CCCCCCCCCC)C1=O` (stereo not given) are 4.09, 4.72, 4.33, 5.05 and “No activity”.
Take `CCCC1=C(OC)C(C)SC1=O` (stereo not given): the negative-log IC50 (pIC50) in the assay on Leishmania donovani was 4.00; in the assay with Plasmodium falciparum, 4.35; in the assay on Trypanosoma cruzi, 3.44; in assay [2], 5.05. Also, the inhibition result in assay [1] is “No activity”.
In the same order, the values of `C=CCOC1=C(CCC)C(=O)SC1(C)CCCCCCCCCC` (stereo not given) are 4.18, 6.00, 4.10, 4.85 and “No activity”.
As for `CCCC1=C(O)C(C)(CCCCCCO)SC1=O` (stereo not given), the pIC50 in the assay on Leishmania donovani is 4.06; with Plasmodium falciparum, 3.80; in the assay with Trypanosoma cruzi it was 4.19; in assay [2] it was 4.19. For the same compound, the inhibition result in assay [1] was “No activity”.
For the compound `CCCCCCCCCCC1(C)SC(=O)C(C/C=C(/C)CCC=C(C)C)(CCC)C1=O` (stereo not given), the pIC50 in the assay with Leishmania donovani was less than 4.18; with Plasmodium falciparum, 4.11; in the assay with Trypanosoma cruzi, less than 4.18; in assay [2], less than 3.70. Moreover, in assay [1], the inhibition result was “No activity”.
Regarding `CCCC1=C(O)C(C)(CCCCCCO[Si](C)(C)C(C)(C)C)SC1=O` (stereo not given), the pIC50 in the assay with Leishmania donovani is 6.00; in the assay on Plasmodium falciparum it was 4.43; in the assay on Trypanosoma cruzi, 3.82; in assay [2], 5.70. Also, the inhibition entry in assay [1] is “No activity”.
